Experiment: Toxicity liver stage against HepG2, at 10uM
Format: cell-based
Set-up: test concentration 10 uM, cell line HepG2-A16-CD81EGFP
Details: human, HepG2-A16-CD81EGFP cells; read-out: INHIBITION
In short: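 Uninfected HepG2-A16-CD81EGFP cells, 3 × 10^3 per well, 1536-well, plated on prespotted compound at 10 μM final, parasite-free screening media added to match infected plates; puromycin 10 μM positive, DMSO 0.5% negative; run in parallel with 48 h PbLuc assay at 37 °C, 5% CO2; viability by CellTiter-Glo luminescence, normalized to controls.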

Row | SMILES | cytotoxicity at 10 µM [%]
1 | O=C(c1cccc(F)c1)N1CCCN(Cc2cscn2)CC1 | -3.13
2 | Cc1n[nH]c(C)c1CNC(=O)NC1CCCN(c2ccccc2F)C1 (configuration not stated) | -2.57
3 | Cc1ccc(OCCC(=O)NC2CCc3nc(C)cn3C2)cc1 (configuration not stated) | -5.59
4 | Cc1cccc(C2(CNC(=O)C(C)S(C)(=O)=O)CCCC2)c1 (configuration not stated) | -2.76
5 | CCN(Cc1cccc2c1OCCO2)C(=O)NC(C)(C)C | -20.9
6 | CC(C)(C)C(Cn1cccn1)NC(=O)c1ccco1 (configuration not stated) | -5.5
7 | CCCOc1cccc(C(=O)Oc2cc(=O)n3cccc(C)c3n2)c1 | 12.1
8 | COc1ccccc1C(C)(C)NCc1ccco1 | 5.95
9 | CSc1ncccc1C(=O)NC(C)c1cccc(N2CCOC2=O)c1 (configuration not stated) | -9.05
10 | CN(C)c1ncc(CNS(=O)(=O)c2cc(F)ccc2Cl)n1C | 6.69
11 | CCOC(=O)CC1CCCCN1C(=O)c1cnc(C)cn1 (configuration not stated) | 0.957
12 | O=c1ccncn1Cc1csc(C2CC2)n1 | -0.572
13 | CN1CCN(CC2CC2)C(=O)c2cnc(N3CCC(CO)CC3)nc21 | -3.14
14 | Cc1nc(C)n(C2CCCN(C(=O)c3ccn(C(C)C)n3)C2)n1 (configuration not stated) | -22.6
15 | O=C(O)c1cc2c(nc1-c1ccoc1)CCN(Cc1ccco1)CC2 | -78.9
16 | O=C(Cn1ccc(=O)[nH]c1=O)NCC1Cc2ccccc2O1 (configuration not stated) | 3.74
17 | Cc1ccc(Nc2nccc(C3CCN(C(=O)CN)C3)n2)nc1 (configuration not stated) | -18.5
18 | COc1ccc(-c2nc(CN3CCc4c(ncn4C)C3)cs2)cc1 | 3
19 | Cc1ccoc1C(=O)N1C[C@H]2CCC[C@@]2(COCc2ccncc2)C1 | 9.56
20 | COCC1CCN(Cc2cc(O)c3c(C)ccc(C)c3n2)CC1 | -6.09
21 | CC(=O)NCCNCc1cn(CCN2CCSCC2)nc1C | 0.95
22 | Cc1occc1C(=O)N1CCC2(CC1)NC(=O)CC2c1cnn(C)c1 (configuration not stated) | -4.99
23 | O=C(Cc1ccccc1Cl)N1CCN(CC(O)COCCO)CC1 (configuration not stated) | 5.51

Row | SMILES | cytotoxicity at 10 µM [%]
24 | Cc1nc2c(c(=O)n1C)CCN(Cc1cc3cc[nH]c3cn1)CC2 | -9.56
25 | Cc1ccccc1-n1nccc1NC(=O)CCOC(C)C | 0
26 | CNc1cccc(C2CN(C(=O)CNS(C)(=O)=O)CCO2)n1 (configuration not stated) | -2.24
27 | O=C(NCCn1ccnc1)C1(c2ccc3c(c2)OCCO3)CCCC1 | -4.38
28 | Cc1ccc(C(=O)N2C[C@@H]3CCCO[C@@H]3[C@H](N3CCOCC3)C2)cn1 | -3.4
29 | CC(C)c1nc2c(n1C)CCN(CC(=O)Nc1cccnc1)C2 | -9.52
30 | CCC1COCCN1C(=O)CNC(=O)c1ccoc1C (configuration not stated) | -7.51
31 | C=c1ncsc1=C1NN=C(C2CCCN2C(=O)Cn2cccn2)O1 (configuration not stated) | 4
32 | Cc1ccc(C(=O)Nc2ccc(OC3CCN(C)CC3)cc2)c(C)c1 | 7.48
33 | O=C(CCOc1ccccc1)NS(=O)(=O)Cc1ccccc1 | -1.48
34 | N#Cc1cccc(NC(=O)CCn2nc(-c3cccs3)oc2=O)c1 | -2
35 | CCCNC(=O)Nc1ccn(CCCOC)n1 | -2.11
36 | CCS(=O)(=O)N1CCCC(n2nnn(-c3ccccc3)c2=O)C1 (configuration not stated) | 2.65
37 | O=C(COCc1ccccc1Cl)Nc1ccnn1CC1CCOC1 (configuration not stated) | -1.9
38 | Cc1cccc(CN2CCN(C(=O)[C@@H]3CSCN3C)CC2)c1 | -8.56
39 | Cc1ccc(C(=O)N(C)Cc2ccc3c(c2)OCO3)c(=O)[nH]1 | -12
40 | COc1ncc(NCc2ccsc2)cc1C(N)=O | 1.25
41 | CCn1c(N)nc2cc(C(=O)NCCc3ccccc3F)cnc21 | -1.83
42 | CCC1=N[C@@]2(CC[C@@H]3CN(Cc4cccc(Cl)c4)C[C@@H]32)C(=O)N1C | -102
43 | CN1CCN(Cc2ccccc2Oc2ccc(C(N)=O)cn2)CC1 | -23.6
44 | CCCNC(=O)c1cc(C(C)C)nc(N2CCCC2)n1 | 8.77
45 | Cc1cc(N2CCc3c(ncn3C3CC3)C2)nc(N)n1 | -5.44
46 | Cc1nnc(NC(=O)CN2CCCC2c2c(C)nn(C)c2C)s1 (configuration not stated) | -14.1

Row | SMILES | cytotoxicity at 10 µM [%]
47 | O=C(C1CCS(=O)(=O)C1)N1CCN(c2cnccn2)CC1 (configuration not stated) | -6.66
48 | C[C@@H]1CN(C(=O)C2CCOCC2)C[C@]12CCN(c1cccnc1)C2=O | 6.95
49 | O[C@@]1(CNCC2(Cn3ccnc3)CC2)CCCN2CCCC[C@@H]21 | 5.09
50 | CCS(=O)(=O)N1CC(=O)N(Cc2ccccc2OC)CC(O)C1 (configuration not stated) | -95.5
51 | CC(C)CNC(=O)N1C[C@H]2CCN[C@H]2C1 | 7.12
52 | Cc1ccoc1C(=O)N1CCOCC2(CCN(c3ncccn3)C2)C1 (configuration not stated) | -7.23
53 | c1ccc(Cc2nc(C3CC3)nn2-c2ccc3c(c2)OCCO3)nc1 | 2.6
54 | COCc1ccc(C(=O)N2CCN(CC=C(C)C)[C@@H]3CS(=O)(=O)C[C@@H]32)o1 | 17.2
55 | O=C(CO)N1C[C@@H]2CC[C@H]1CN(C1Cc3ccccc3C1)C2 | -11.3
56 | CCCn1cc(S(=O)(=O)N[C@H]2CN(CC(N)=O)C[C@@H]2C2CC2)cn1 | -11.7
57 | CN(Cc1ccco1)c1ccc(C(=O)NCCCc2ccccn2)cn1 | -55.8
58 | CC(C)CC(CCO)CNC(=O)N1CCCC1(C)C (configuration not stated) | -12.7
59 | CNC(=O)CN1C(=O)CN(C(=O)COC)CCC(OC)c2ccccc21 (configuration not stated) | -8.12
60 | Cc1nc(Cn2cc(C#N)c(=O)c3ccccc32)no1 | 9.95
61 | Cc1cccnc1CNC[C@H]1Cn2cc(-c3ccccc3)nc2CO1 | -2.56
62 | Cc1noc(Cl)c1CC(=O)N1CCCC1Cn1cccn1 (configuration not stated) | -9.76
63 | Cc1nc(C)n(C2CCCN(C(=O)CCOC(C)C)C2)n1 (configuration not stated) | -1.92
64 | O=C(CCn1cc(Cl)cn1)N1CCCC(O)(CO)CC1 (configuration not stated) | -145
65 | COCC(C)N1CCN(CCc2ccc3c(c2)CCO3)CC1 (configuration not stated) | 4.16
66 | Cc1noc(COCC(=O)Nc2ncccc2Br)n1 | 2.13
67 | CNc1c(NCc2ccco2)c(=O)c1=O | -10.6
68 | Nc1cc(N2CCCC(COc3ccc(F)cc3)C2)ncn1 (configuration not stated) | -0.106
69 | COc1ccc(Cl)c(-c2noc3ncn(CCC(=O)O)c(=O)c23)c1 | 7.25

Row | SMILES | cytotoxicity at 10 µM [%]
70 | Cc1cc(C)c(C(=O)N2CCOCC2c2c(C)nn(C)c2C)o1 (configuration not stated) | -2.48
71 | CC(C)Nc1ncc(-c2csc(NC(=O)C[C@H]3COCCN3)n2)cn1 | -8.69
72 | COCCOc1ccnc(-c2noc([C@@H]3CCCN3C3CCC3)n2)c1 | -8.46
73 | O=C(c1ncncc1Cl)N1CCN(c2ccc(Cl)cc2)CC1 | -2.72
74 | N[C@@H](Cc1c[nH]cn1)C(=O)N1CCC(Oc2ccc(Cl)cc2)CC1 | -2.13
75 | O=C(O)c1ccccc1-c1c(-c2ccccc2)ncn1CC1CCCO1 (configuration not stated) | 2.84
76 | Cc1ccsc1CN1CCc2nc3ccsc3c(=O)n2CC1 | 8.52
77 | COc1cc(CCC(=O)NC(C)(C)C)ccc1OCC(F)(F)F | -8.76
78 | O=S(=O)(NCCC(O)c1cccs1)c1ccccc1Cl (configuration not stated) | 1.87
79 | Cc1cc(N(C)CCn2ccnc2C)n2nccc2n1 | 4.09
80 | O=C1[C@@H]2CC[C@@H](CN(Cc3nnc(C4CC4)o3)C2)N1Cc1cscn1 | 9.57
81 | CCc1csc(C2CCCN(C(=O)c3c[nH]c(C)n3)C2)n1 (configuration not stated) | -9.03
82 | O=c1c(NCCOCCO)c(N2CCN(c3ccccc3)CC2)c1=O | -5.64
83 | O=C(CCc1ccsc1)NS(=O)(=O)Cc1ccon1 | -12.6
84 | CC(C)COCC(NC(=O)Cc1ccn[nH]1)c1ccco1 (configuration not stated) | -1.53
85 | CS(=O)(=O)Cc1nc(C2CC2)nn1-c1ccccn1 | 1.87
86 | c1cnc(N2CC3(CCN(Cc4cccnc4)C3)C2)nc1 | -4.87
87 | COc1ccc(C(=O)C2CCCN(c3cnccn3)C2)c(C)c1 (configuration not stated) | -2.69
88 | Cc1ccc(N2CCCC(N(C)Cc3nc(C)c(C)o3)C2)nn1 (configuration not stated) | 3.15
89 | NCCN1C(=O)CC[C@H]2CN(Cc3ccc4occc4c3)CC[C@H]21 | -1.14
90 | CCCS(=O)(=O)N1CCN(C(C)(C)CO)CC1 | -0.45
91 | COCC(=O)N1CCC2(CC1)CN(c1ncccn1)CCO2 | -67.3
92 | Cc1nnc(C(C)NCC2(c3ccc(F)cc3)CCCCC2)o1 (configuration not stated) | 2.39

Row | SMILES | cytotoxicity at 10 µM [%]
93 | O=C(c1ccncc1)N1CCCC2(COCCN(c3ccccc3)C2)C1 (configuration not stated) | 2.31
94 | CCOCc1ncn2c1CN(S(=O)(=O)c1cccc(C)c1)CC2 | -1.33
95 | CCN(Cc1nc2c(cnn2C)c(=O)[nH]1)c1cc(C)cc(C)c1 | -5.83
96 | CC(C)CN1CCC2(CCN(C(=O)c3ccc(F)cc3)CC2)C1=O | 8.06
97 | CN(C)S(=O)(=O)N1CC(c2ccnc(Nc3ccccn3)n2)C1 | 8.84
98 | Cc1cc(C)n(-c2ccc(CNCc3ccc(OC(C)C)cc3)cn2)n1 | -6.95
99 | Cc1cccc(CN2CCc3c(COCC(=O)N(C)C)nn(C)c3C2)n1 | -120
100 | Cc1ccc(NC2CCN(C(=O)Cc3cccc(F)c3)CC2)nn1 | -5.23
101 | CNC(=O)c1cc2c(nc1NC(C)C)CCN(C(=O)NC(C)C)CC2 | -0.0714
102 | O=C(C1CC2(CCNCC2)CN1)N1CCN(c2ccccc2)CC1 (configuration not stated) | -8.6
103 | Cc1ccc(CN(C)C(=O)NCC(C)(C)CCS(C)(=O)=O)s1 | 6.24
104 | CCc1nc(C2CCCN2C(=O)c2ccc3c(c2)nnn3CC)no1 (configuration not stated) | 4.5
105 | COCC1CCN(CCCc2cccc(OC)c2)CC1 | -11
106 | CN(C)c1ncccc1CNC(=O)N1CCCC1c1ccsc1 (configuration not stated) | -6.33
107 | COc1ncccc1CNC(=O)c1ccco1 | -8.48
108 | O=C(NC1CCS(=O)(=O)C1)c1cc(Sc2ncccn2)ccn1 (configuration not stated) | 12
109 | O=C(Nc1ncn(CC(=O)N2CCCCCC2)n1)C1CCCC1 | -11.2
110 | Cc1ccc(CNC(=O)NC2CCCc3c2cnn3CCO)cn1 (configuration not stated) | -11.8
111 | N#Cc1ccc(N2CCCC3(CCN(c4cncnc4)C3=O)C2)nc1 (configuration not stated) | -97.6
112 | CC[C@H]1COCCN1C(=O)c1cnc(C(C)C)nc1C | 8.51
